# Source: ChEMBL document CHEMBL1150393, “Evaluation of radiolabeled (hetero)aromatic analogues of N-(2-diethylaminoethyl)-4-iodobenzamide for imaging and targeted radionuclide therapy of melanoma” (J Med Chem, 2008)
# Assays:
# [1] = Biodistribution in Stomach content of C57BL/6 mouse bearing mouse B16-F0 cells at 0.74 to 0.92 MBq, iv after 24 hrs; assay type: ADME, organism-based; conditions: in vivo
# Procedure, shortened: (§1)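 Male C57BL6 mice with s.c. left-flank B16-F0 melanoma (5 × 10⁵ cells in PBS). Two mice per time point frozen in liquid nitrogen after CO₂ sacrifice. Eight 40 µm whole-body cryosections per mouse read by multiwire proportional counter. cpm/mm² converted to kBq/g and expressed as %ID/g.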
# Thyroid gland [2] = assay: Biodistribution in thyroid of C57BL/6 mouse bearing mouse B16-F0 cells at 0.74 to 0.92 MBq, iv after 3 hrs; assay type: ADME, organism-based; conditions: in vivo
# Procedure, shortened: (§2)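 [¹²⁵I]-labelled compound given iv by tail vein (0.1 µmol per mouse) to male C57BL6 mice bearing s.c. B16-F0 flank tumours (5 × 10⁵ cells in PBS). Two mice per time point were killed by CO₂, frozen in liquid nitrogen and cut into 40 µm cryosections, eight slices per mouse. Slice radioactivity was read on a multiwire proportional counter, converted to kBq/g and reported as %ID/g.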
# [3] = Ratio of drug level in tumor to lung of C57BL/6 mouse bearing mouse B16-F0 cells at 0.74 to 0.92 MBq, iv after 1 hr; assay type: ADME, organism-based; conditions: in vivo
# Procedure, shortened: (§3)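 Tumour and organ radioactive concentrations came from whole-body cryosection counting (40 µm slices, eight per mouse, two mice per time) after tail-vein injection of the [¹²⁵I]-labelled compound (0.1 µmol) into male C57BL6 mice bearing s.c. B16-F0 melanoma. Each value is the ratio of the tumour concentration to the organ concentration.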
# Lung [4] = assay: Biodistribution in lung of C57BL/6 mouse bearing mouse B16-F0 cells at 0.74 to 0.92 MBq, iv after 3 hrs; assay type: ADME, organism-based; conditions: in vivo; procedure, shortened: as §1
# Kidney [5] = assay: Biodistribution in kidney of C57BL/6 mouse bearing mouse B16-F0 cells at 0.74 to 0.92 MBq, iv after 1 hr; assay type: ADME, organism-based; conditions: in vivo; procedure, shortened: as §1
# Spleen [6] = assay: Biodistribution in spleen of C57BL/6 mouse bearing mouse B16-F0 cells at 0.74 to 0.92 MBq, iv after 1 hr; assay type: ADME, organism-based; conditions: in vivo; procedure, shortened: as §2
# Muscle tissue = assay: Biodistribution in muscle of C57BL/6 mouse bearing mouse B16-F0 cells at 0.74 to 0.92 MBq, iv after 1 hr; assay type: ADME, organism-based; conditions: in vivo; procedure, shortened: as §1
# [7] = Biodistribution in tumor of C57BL/6 mouse bearing mouse B16-F0 cells at 0.74 to 0.92 MBq, iv after 24 hrs; assay type: ADME, organism-based, Neoplasm; conditions: in vivo; procedure, shortened: as §2
# Pancreas = assay: Biodistribution in pancreas of C57BL/6 mouse bearing mouse B16-F0 cells at 0.74 to 0.92 MBq, iv after 1 hr; assay type: ADME, organism-based; conditions: in vivo; procedure, shortened: as §1
# [8] = Biodistribution in intestinal content of C57BL/6 mouse bearing mouse B16-F0 cells at 0.74 to 0.92 MBq, iv after 3 hrs; assay type: ADME, organism-based; conditions: in vivo; procedure, shortened: as §1
# [9] = Ratio of drug level in tumor to liver of C57BL/6 mouse bearing mouse B16-F0 cells at 0.74 to 0.92 MBq, iv after 3 hrs; assay type: ADME, organism-based; conditions: in vivo; procedure, shortened: as §3
# [10] = Biodistribution in uvea of C57BL/6 mouse bearing mouse B16-F0 cells at 0.74 to 0.92 MBq, iv after 24 hrs; assay type: ADME, organism-based, Uveal tract; conditions: in vivo; procedure, shortened: as §2
# [11] = Biodistribution in intestinal content of C57BL/6 mouse bearing mouse B16-F0 cells at 0.74 to 0.92 MBq, iv after 6 hrs; assay type: ADME, organism-based; conditions: in vivo; procedure, shortened: as §1
# Spleen [12] = assay: Biodistribution in spleen of C57BL/6 mouse bearing mouse B16-F0 cells at 0.74 to 0.92 MBq, iv after 6 hrs; assay type: ADME, organism-based; conditions: in vivo; procedure, shortened: as §2
# [13] = Biodistribution in gall bladder of C57BL/6 mouse bearing mouse B16-F0 cells at 0.74 to 0.92 MBq, iv after 6 hrs; assay type: ADME, organism-based; conditions: in vivo; procedure, shortened: as §1
# [14] = Biodistribution in uvea of C57BL/6 mouse bearing mouse B16-F0 cells at 0.74 to 0.92 MBq, iv after 1 hr; assay type: ADME, organism-based, Uveal tract; conditions: in vivo; procedure, shortened: as §2
# Thyroid gland [15] = assay: Biodistribution in thyroid of C57BL/6 mouse bearing mouse B16-F0 cells at 0.74 to 0.92 MBq, iv after 24 hrs; assay type: ADME, organism-based; conditions: in vivo; procedure, shortened: as §2
# [16] = Partition coefficient, log P in phosphate buffer solution at pH 7.4; assay type: physicochemical
# Procedure, shortened: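 Shake-flask partition: 50 µM [¹²⁵I]-labelled compound in phosphate buffer pH 7.4 was mixed with 2 mL n-octanol. Each phase was γ-counted, P was taken as the octanol/buffer activity ratio, and log P was reported.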
# [17] = Biodistribution in intestinal content of C57BL/6 mouse bearing mouse B16-F0 cells at 0.74 to 0.92 MBq, iv after 24 hrs; assay type: ADME, organism-based; conditions: in vivo; procedure, shortened: as §1
# [18] = Biodistribution in tumor of C57BL/6 mouse bearing mouse B16-F0 cells at 0.74 to 0.92 MBq, iv after 6 hrs; assay type: ADME, organism-based, Neoplasm; conditions: in vivo; procedure, shortened: as §2
# [19] = Ratio of drug level in tumor to liver of C57BL/6 mouse bearing mouse B16-F0 cells at 0.74 to 0.92 MBq, iv after 6 hrs; assay type: ADME, organism-based; conditions: in vivo; procedure, shortened: as §3
# [20] = Drug excretion in mouse B16-F0 cells bearing C57BL/6 mouse urine at 0.74 to 0.92 MBq, iv after 72 hrs; assay type: ADME, organism-based; conditions: in vivo
# Procedure, shortened: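 Urine was collected from two B16-F0 tumour-bearing C57BL6 mice for up to 72 h after iv tail-vein injection of the [¹²⁵I]-labelled compound (0.1 µmol). Samples were counted to give cumulative urinary excretion as %ID.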
# [21] = Biodistribution in tumor of C57BL/6 mouse bearing mouse B16-F0 cells at 0.74 to 0.92 MBq, iv after 72 hrs; assay type: ADME, organism-based, Neoplasm; conditions: in vivo; procedure, shortened: as §2
# [22] = Ratio of drug level in tumor to lung of C57BL/6 mouse bearing mouse B16-F0 cells at 0.74 to 0.92 MBq, iv after 3 hrs; assay type: ADME, organism-based; conditions: in vivo; procedure, shortened: as §3
# Liver [23] = assay: Biodistribution in liver of C57BL/6 mouse bearing mouse B16-F0 cells at 0.74 to 0.92 MBq, iv after 1 hr; assay type: ADME, organism-based; conditions: in vivo; procedure, shortened: as §1
# [24] = Biodistribution in tumor of C57BL/6 mouse bearing mouse B16-F0 cells at 0.74 to 0.92 MBq, iv after 1 hr; assay type: ADME, organism-based, Neoplasm; conditions: in vivo; procedure, shortened: as §2
# Kidney [25] = assay: Biodistribution in kidney of C57BL/6 mouse bearing mouse B16-F0 cells at 0.74 to 0.92 MBq, iv after 3 hrs; assay type: ADME, organism-based; conditions: in vivo; procedure, shortened: as §1
# Blood [26] = assay: Biodistribution in blood of C57BL/6 mouse bearing mouse B16-F0 cells at 0.74 to 0.92 MBq, iv after 1 hr; assay type: ADME, organism-based; conditions: in vivo; procedure, shortened: as §1
# [27] = Biodistribution in uvea of C57BL/6 mouse bearing mouse B16-F0 cells at 0.74 to 0.92 MBq, iv after 72 hrs; assay type: ADME, organism-based, Uveal tract; conditions: in vivo; procedure, shortened: as §2
# Thyroid gland [28] = assay: Biodistribution in thyroid of C57BL/6 mouse bearing mouse B16-F0 cells at 0.74 to 0.92 MBq, iv after 6 hrs; assay type: ADME, organism-based; conditions: in vivo; procedure, shortened: as §2
# [29] = Biodistribution in Stomach content of C57BL/6 mouse bearing mouse B16-F0 cells at 0.74 to 0.92 MBq, iv after 6 hrs; assay type: ADME, organism-based; conditions: in vivo; procedure, shortened: as §1
# [30] = Biodistribution in uvea of C57BL/6 mouse bearing mouse B16-F0 cells at 0.74 to 0.92 MBq, iv after 6 hrs; assay type: ADME, organism-based, Uveal tract; conditions: in vivo; procedure, shortened: as §2
# Liver [31] = assay: Biodistribution in liver of C57BL/6 mouse bearing mouse B16-F0 cells at 0.74 to 0.92 MBq, iv after 6 hrs; assay type: ADME, organism-based; conditions: in vivo; procedure, shortened: as §1
# [32] = Ratio of drug level in tumor to liver of C57BL/6 mouse bearing mouse B16-F0 cells at 0.74 to 0.92 MBq, iv after 1 hr; assay type: ADME, organism-based; conditions: in vivo; procedure, shortened: as §3
# [33] = Biodistribution in intestinal content of C57BL/6 mouse bearing mouse B16-F0 cells at 0.74 to 0.92 MBq, iv after 1 hr; assay type: ADME, organism-based; conditions: in vivo; procedure, shortened: as §1
# Blood [34] = assay: Biodistribution in blood of C57BL/6 mouse bearing mouse B16-F0 cells at 0.74 to 0.92 MBq, iv after 3 hrs; assay type: ADME, organism-based; conditions: in vivo; procedure, shortened: as §1
# [35] = Biodistribution in uvea of C57BL/6 mouse bearing mouse B16-F0 cells at 0.74 to 0.92 MBq, iv after 3 hrs; assay type: ADME, organism-based, Uveal tract; conditions: in vivo; procedure, shortened: as §2
# [36] = Biodistribution in Stomach content of C57BL/6 mouse bearing mouse B16-F0 cells at 0.74 to 0.92 MBq, iv after 1 hr; assay type: ADME, organism-based; conditions: in vivo; procedure, shortened: as §1
# Lung [37] = assay: Biodistribution in lung of C57BL/6 mouse bearing mouse B16-F0 cells at 0.74 to 0.92 MBq, iv after 1 hr; assay type: ADME, organism-based; conditions: in vivo; procedure, shortened: as §1
# [38] = Biodistribution in Stomach content of C57BL/6 mouse bearing mouse B16-F0 cells at 0.74 to 0.92 MBq, iv after 3 hrs; assay type: ADME, organism-based; conditions: in vivo; procedure, shortened: as §1
# [39] = Biodistribution in gall bladder of C57BL/6 mouse bearing mouse B16-F0 cells at 0.74 to 0.92 MBq, iv after 3 hrs; assay type: ADME, organism-based; conditions: in vivo; procedure, shortened: as §1
# Liver [40] = assay: Biodistribution in liver of C57BL/6 mouse bearing mouse B16-F0 cells at 0.74 to 0.92 MBq, iv after 3 hrs; assay type: ADME, organism-based; conditions: in vivo; procedure, shortened: as §1
# Thyroid gland [41] = assay: Biodistribution in thyroid of C57BL/6 mouse bearing mouse B16-F0 cells at 0.74 to 0.92 MBq, iv after 72 hrs; assay type: ADME, organism-based; conditions: in vivo; procedure, shortened: as §2
# [42] = Biodistribution in tumor of C57BL/6 mouse bearing mouse B16-F0 cells at 0.74 to 0.92 MBq, iv after 3 hrs; assay type: ADME, organism-based, Neoplasm; conditions: in vivo; procedure, shortened: as §2
smiles,measurement,setting,value
CCN(CC)CCNC(=O)c1nc2cc([125I])ccc2[nH]1.Cl.Cl,Drug uptake,[1],2.32 % ID/g
same,Drug uptake,Thyroid gland [2],63.44 % ID/g
same,Ratio,[3],2.86
same,Drug uptake,Lung [4],3.74 % ID/g
same,Drug uptake,Kidney [5],6.9 % ID/g
same,Drug uptake,Spleen [6],11.51 % ID/g
same,Drug uptake,Muscle tissue,0.55 % ID/g
same,Drug uptake,[7],7.1 % ID/g
same,Drug uptake,Pancreas,6.17 % ID/g
same,Drug uptake,[8],72.05 % ID/g
same,Ratio,[9],2.26
same,Drug uptake,[10],10.44 % ID/g
same,Drug uptake,[11],95.86 % ID/g
same,Drug uptake,Spleen [12],14.97 % ID/g
same,Drug uptake,[13],38.11 % ID/g
same,Drug uptake,[14],12.87 % ID/g
same,Drug uptake,Thyroid gland [15],142.88 % ID/g
same,logD,[16],1.47
same,Drug uptake,[17],3.19 % ID/g
same,Drug uptake,[18],9.9 % ID/g
same,Ratio,[19],2.93
same,Activity,[20],17.1%
same,Drug uptake,[21],4.5 % ID/g
same,Ratio,[22],4.31
same,Drug uptake,Liver [23],13.08 % ID/g
same,Drug uptake,[24],14.8 % ID/g
same,Drug uptake,Kidney [25],4.57 % ID/g
same,Drug uptake,Blood [26],3.31 % ID/g
same,Drug uptake,[27],7.26 % ID/g
same,Drug uptake,Thyroid gland [28],34.17 % ID/g
same,Drug uptake,[29],8.62 % ID/g
same,Drug uptake,[30],10.09 % ID/g
same,Drug uptake,Liver [31],3.38 % ID/g
same,Ratio,[32],1.13
same,Drug uptake,[33],105.55 % ID/g
same,Drug uptake,Blood [34],1.33 % ID/g
same,Drug uptake,[35],24.4 % ID/g
same,Drug uptake,[36],24.46 % ID/g
same,Drug uptake,Lung [37],5.16 % ID/g
same,Drug uptake,[38],17.98 % ID/g
same,Drug uptake,[39],160.6 % ID/g
same,Drug uptake,Liver [40],7.15 % ID/g
same,Drug uptake,Thyroid gland [41],174.73 % ID/g
same,Drug uptake,[42],16.1 % ID/g
